Assay results from ChEMBL document CHEMBL1156948, “Statistical molecular design of a focused salicylidene acylhydrazide library and multivariate QSAR of inhibition of type III secretion in the Gram-negative bacterium Yersinia” (Bioorg Med Chem, 2010).
The source made the active and inactive calls.

Legend:
[1] = tested on: Yersinia pseudotuberculosis YPIII; test: Inhibition of T3S in Yersinia pseudotuberculosis YPIII expressing yopE-luxAB at 3.13 uM after 3 hrs by luciferase reporter gene assay
How it was run: (§1)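 Strain YPIII pIB102 (yopE-luxAB) grown overnight at room temperature in BHI with 5 mM EGTA and 20 mM MgCl2 (calcium depletion), adjusted to OD600 0.088–0.095. Compound added from DMSO at 1.56–200 µM final (eight concentrations). Shaken 1 h at room temperature, then 2 h at 37 °C. Decanal added and light emission read immediately. Triplicates, repeated at least three times.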

[2] = tested on: Yersinia pseudotuberculosis YPIII; test: Inhibition of T3S in Yersinia pseudotuberculosis YPIII expressing yopE-luxAB at 6.25 uM after 3 hrs by luciferase reporter gene assay; how it was run: as §1
[3] = tested on: Yersinia pseudotuberculosis YPIII; test: Inhibition of T3S in Yersinia pseudotuberculosis YPIII expressing yopE-luxAB at 12.5 uM after 3 hrs by luciferase reporter gene assay; how it was run: as §1
[4] = tested on: Yersinia pseudotuberculosis YPIII; test: Inhibition of T3S in Yersinia pseudotuberculosis YPIII expressing yopE-luxAB at 25 uM after 3 hrs by luciferase reporter gene assay; how it was run: as §1
[5] = tested on: Yersinia pseudotuberculosis YPIII; test: Inhibition of T3S in Yersinia pseudotuberculosis YPIII expressing yopE-luxAB at 50 uM after 3 hrs by luciferase reporter gene assay; how it was run: as §1
[6] = tested on: Yersinia pseudotuberculosis YPIII; test: Inhibition of T3S in Yersinia pseudotuberculosis YPIII expressing yopE-luxAB at 100 uM after 3 hrs by luciferase reporter gene assay; how it was run: as §1
[7] = tested on: Yersinia pseudotuberculosis YPIII; test: Inhibition of T3S in Yersinia pseudotuberculosis YPIII expressing yopE-luxAB at 200 uM after 3 hrs by luciferase reporter gene assay; how it was run: as §1
[8] = molecular target: Tyrosine-protein phosphatase YopH (Yersinia pseudotuberculosis serotype I (strain IP32953)) (UniProt P08538); test: Inhibition of YopH in Yersinia pseudotuberculosis YPIII expressing yopE-luxAB treated 3 hrs before substrate addition measured after 15 mins by microplate reader
How it was run: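 Same calcium-depleted YPIII pIB102 cultures and compound exposure (1 h room temperature, then 2 h 37 °C). An aliquot of the bacterial suspension was mixed with 25 mM p-nitrophenyl phosphate, 40 mM MES pH 5.0, 1.6 mM DTT. Incubated 15 min at 37 °C, quenched with 1 M NaOH, absorbance read at 405 nm. Triplicates, repeated at least three times.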

[9] = tested on: Yersinia pseudotuberculosis; test: Antibacterial activity against Yersinia pseudotuberculosis expressing pIB102 at 50 uM after 23 hrs by broth dilution assay; format: functional, organism-based
How it was run: (§2)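 Wild-type pIB102 grown overnight in LB at room temperature, diluted to OD600 = 0.1 in LB with 2.5 mM CaCl2. Compound added from DMSO stock to final 50 and 100 µM. Incubated at 37 °C with absorbance at 595 nm read over 23 h.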

Escherichia coli [10] = test: Antibacterial activity against Escherichia coli DH5[alpha] at 50 uM after 23 hrs by broth dilution assay; format: functional, organism-based
How it was run: (§3)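 Overnight LB culture of E. coli DH5α grown at 37 °C, diluted to OD600 0.1 in LB with 2.5 mM CaCl2; compound added from DMSO stock to final 50 or 100 µM. Incubated at 37 °C with absorbance at 595 nm followed over 23 h.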

[11] = tested on: Yersinia pseudotuberculosis; test: Antibacterial activity against Yersinia pseudotuberculosis expressing pIB102 at 100 uM after 23 hrs by broth dilution assay; format: functional, organism-based; how it was run: as §2
Escherichia coli [12] = test: Antibacterial activity against Escherichia coli DH5[alpha] at 100 uM after 23 hrs by broth dilution assay; format: functional, organism-based; how it was run: as §3
[13] = tested on: Yersinia pseudotuberculosis; test: Antibacterial activity against Yersinia pseudotuberculosis expressing pIB102 infected in mouse J774 cells assessed as inhibition of bacteria-induced cell death at 50 uM after 14 hrs using calcein AM staining by fluorescence microscopy; format: functional, organism-based
How it was run: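 J774A macrophages (4 × 10^4 cells/well) grown 24 h in DMEM/10% FCS/gentamicin. Wild-type pIB102 grown in LB plus kanamycin overnight at room temperature, diluted 1/10 in DMEM, shaken 1 h at room temperature then 2 h at 37 °C. Added at OD600 = 0.002 with compound (25, 50, 100 µM final; DMSO <0.5%). Incubated 14 h, 37 °C, 5% CO2. CalceinAM 40 min, fluorescence 485/535 nm; uninfected cells = 100% viability.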

Escherichia coli [14] = test: Antibacterial activity against Enterotoxigenic Escherichia coli infected in mouse J774 cells assessed as inhibition of bacteria-induced cell death at 25 to 100 uM after 14 hrs using calcein AM staining by fluorescence microscopy; format: functional, organism-based
How it was run: (§4)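 J774A macrophages (4×10⁴/well, DMEM with 10% FCS, gentamicin 3 µg/mL, 24 h at 37 °C, 5% CO2) washed with PBS, then given fresh DMEM with compound plus bacteria (OD600 0.002), final 25, 50, 100 µM, DMSO below 0.5%. ETEC grown overnight in LB at 37 °C, diluted and grown 3 h. 14 h at 37 °C, 5% CO2; CalceinAM 40 min, fluorescence 485/535 nm, confirmed by microscopy; uninfected cells = 100% viability; gentamicin 5 µg/mL rescue control.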

J774 = test: Cytotoxicity against mouse J774 cells at 25 to 100 uM after 14 hrs using calcein AM staining by fluorescence microscopy; format: cell-based; settings: j774, 14 h; how it was run: as §4
[15] = tested on: Yersinia pseudotuberculosis YPIII; test: Inhibition of T3S in Yersinia pseudotuberculosis YPIII expressing yopE-luxAB at 1.56 uM after 3 hrs by luciferase reporter gene assay; how it was run: as §1
[16] = Aqueous solubility at 200 uM; format: physicochemical; settings: buffer

Chain of Tyrosine-protein phosphatase YopH (Yersinia pseudotuberculosis serotype I (strain IP32953)) (P08538 whole entry): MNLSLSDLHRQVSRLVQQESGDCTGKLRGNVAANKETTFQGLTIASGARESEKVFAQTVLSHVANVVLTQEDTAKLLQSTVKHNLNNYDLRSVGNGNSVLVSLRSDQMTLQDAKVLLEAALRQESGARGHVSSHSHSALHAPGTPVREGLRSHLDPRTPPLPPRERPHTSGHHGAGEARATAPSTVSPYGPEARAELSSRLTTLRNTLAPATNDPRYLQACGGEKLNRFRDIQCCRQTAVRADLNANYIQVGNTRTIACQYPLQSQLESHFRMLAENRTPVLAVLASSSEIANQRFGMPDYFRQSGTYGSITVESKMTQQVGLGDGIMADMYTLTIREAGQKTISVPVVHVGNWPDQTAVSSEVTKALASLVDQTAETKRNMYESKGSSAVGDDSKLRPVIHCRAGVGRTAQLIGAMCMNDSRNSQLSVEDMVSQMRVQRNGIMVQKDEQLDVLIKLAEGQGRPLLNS

Row | SMILES | inhibition [1] [%] | inhibition [2] [%] | inhibition [3] [%] | inhibition [4] [%] | inhibition [5] [%] | inhibition [6] [%] | inhibition [7] [%] | inhibition [8] | Activity [9] | Activity (Escherichia coli [10]) | Activity [11] | Activity (Escherichia coli [12]) | inhibition [13] | inhibition (Escherichia coli [14]) | Activity (J774) | inhibition [15] [%] | solubility [16]
1 | O=C(COc1ccc([N+](=O)[O-])cc1)N/N=C/c1cccc(F)c1O | -5 | 6 | 4 | 25 | 84 | 95 | 97 | Active | inactive | inactive | inactive | inactive | Active | inactive | Non-toxic |  | 
2 | COc1cccc(C(=O)N/N=C/c2cccc(F)c2O)c1 | 7 | 9 | 11 | 17 | 45 | 58 | 74 |  | inactive | inactive | inactive | inactive | Active | inactive | Non-toxic | -2 | 
3 | O=C(CCc1ccc(F)cc1)N/N=C/c1cc(F)cc(Cl)c1O | 2 | -1 | 10 | 15 | 63 | 90 | 94 |  | inactive | inactive | inactive | inactive | inactive | inactive | Non-toxic | -6 | 
4 | COc1ccc(Br)c(/C=N/NC(=O)c2snnc2C)c1O | 14 | 19 | 21 | 34 | 60 | 71 |  |  | inactive | inactive | inactive | inactive |  |  |  | -5 | Insoluble
5 | O=C(N/N=C/c1cc(I)cc(I)c1O)c1cc(Cl)cc(Cl)c1 | 12 | 15 | 17 | 23 | 26 | 21 |  | inactive | inactive | inactive | inactive | inactive |  |  |  | 0 | Insoluble
6 | CC(C)(C)c1cc(/C=N/NC(=O)c2cccc(C(F)(F)F)c2)c(O)c(C(C)(C)C)c1 | -10 | 3 | 7 | 6 | 9 | 11 | 2 |  | inactive | inactive | inactive | inactive | inactive | inactive | Non-toxic |  | 
